# Reference: ChEMBL document CHEMBL1955790, “One pot synthesis and anticancer activity of dimeric phloroglucinols” (Bioorg Med Chem Lett, 2012)
# What was measured:
# Calu-1 [1] = experiment: Cytotoxicity against human Calu1 cells after 48 hrs by WST-8 assay; assay type: functional, cell-based; settings: Calu-1, 48 h
# Summary of the method: (§1)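 ATCC cells kept in DMEM with 10% FBS, penicillin/streptomycin at 37 °C, 5% CO2. Seeded 5×10^3/well and left overnight, then exposed to a range of concentrations with DMSO vehicle (≤0.1%) as control. After 48 h, CCK-8 (WST-8) was added for 4 h at 37 °C and A450 read, corrected to 650 nm. Viability is % of DMSO control. IC50 was taken from log cytotoxicity curves.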
# NCI-H460 [2] = experiment: Cytotoxicity against human NCI-H460 cells after 48 hrs by WST-8 assay; assay type: functional, cell-based; settings: NCI-H460, 48 h; summary of the method: as §1
# HCT-116 [3] = experiment: Cytotoxicity against human HCT116 cells after 48 hrs by WST-8 assay; assay type: functional, cell-based; settings: HCT-116, 48 h; summary of the method: as §1
# MCF-10A = experiment: Cytotoxicity against human MCF10A cells after 48 hrs by WST-8 assay; assay type: cell-based; summary of the method: as §1
# ACHN [4] = experiment: Growth inhibition of human ACHN cells at 10 uM after 48 hrs by WST-8 assay; assay type: functional; settings: read-out: GI
# Summary of the method: (§2)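 ATCC cells kept in DMEM with 10% FBS and antibiotics at 37 °C, 5% CO2. Seeded 5×10^3/well, incubated overnight, then treated with compound for 48 h against a DMSO vehicle control (≤0.1%). CCK-8 (WST-8) reduction by live-cell dehydrogenases read at 450 nm (corrected 650 nm) after 4 h at 37 °C. Viable cells expressed as % of the DMSO control.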
# PANC-1 [5] = experiment: Growth inhibition of human PANC1 cells at 10 uM after 48 hrs by WST-8 assay; assay type: functional; settings: PANC-1, 48 h, read-out: GI; summary of the method: as §2
# Calu-1 [6] = experiment: Growth inhibition of human Calu1 cells at 10 uM after 48 hrs by WST-8 assay; assay type: functional; settings: Calu-1, 48 h, read-out: GI; summary of the method: as §2
# NCI-H460 [7] = experiment: Growth inhibition of human NCI-H460 cells at 10 uM after 48 hrs by WST-8 assay; assay type: functional; settings: NCI-H460, 48 h, read-out: GI; summary of the method: as §2
# HCT-116 [8] = experiment: Growth inhibition of human HCT116 cells at 10 uM after 48 hrs by WST-8 assay; assay type: functional; settings: HCT-116, 48 h, read-out: GI; summary of the method: as §2
# ACHN [9] = experiment: Cytotoxicity against human ACHN cells after 48 hrs by WST-8 assay; assay type: functional, cell-based; summary of the method: as §1
# PANC-1 [10] = experiment: Cytotoxicity against human PANC1 cells after 48 hrs by WST-8 assay; assay type: functional, cell-based; settings: PANC-1, 48 h; summary of the method: as §1
# ACHN [11] = experiment: Growth inhibition of human ACHN cells at 500 nM after 48 hrs by WST-8 assay; assay type: functional; settings: read-out: GI; summary of the method: as §2
# PANC-1 [12] = experiment: Growth inhibition of human PANC1 cells at 500 nM after 48 hrs by WST-8 assay; assay type: functional; settings: PANC-1, 48 h, read-out: GI; summary of the method: as §2
# Calu-1 [13] = experiment: Growth inhibition of human Calu1 cells at 500 nM after 48 hrs by WST-8 assay; assay type: functional; settings: Calu-1, 48 h, read-out: GI; summary of the method: as §2
# NCI-H460 [14] = experiment: Growth inhibition of human NCI-H460 cells at 500 nM after 48 hrs by WST-8 assay; assay type: functional; settings: NCI-H460, 48 h, read-out: GI; summary of the method: as §2
# HCT-116 [15] = experiment: Growth inhibition of human HCT116 cells at 500 nM after 48 hrs by WST-8 assay; assay type: functional; settings: HCT-116, 48 h, read-out: GI; summary of the method: as §2
SMILES,IC50 (Calu-1 [1]),IC50 (NCI-H460 [2]),IC50 (HCT-116 [3]),IC50 (MCF-10A),inhibition of growth at 10 µM (ACHN [4]),inhibition of growth at 10 µM (PANC-1 [5]),inhibition of growth at 10 µM (Calu-1 [6]),inhibition of growth at 10 µM (NCI-H460 [7]),inhibition of growth at 10 µM (HCT-116 [8]),IC50 (ACHN [9]),IC50 (PANC-1 [10]),inhibition of growth at 0.5 µM (ACHN [11]),inhibition of growth at 0.5 µM (PANC-1 [12]),inhibition of growth at 0.5 µM (Calu-1 [13]),inhibition of growth at 0.5 µM (NCI-H460 [14]),inhibition of growth at 0.5 µM (HCT-116 [15])
CC(C)CC(=O)c1c(O)c(C(=O)CC(C)C)c(O)c(C(c2cc3ccccc3s2)c2c(O)c(C(=O)CC(C)C)c(O)c(C(=O)CC(C)C)c2O)c1O,9.5 µM,9.7 µM,9.8 µM,> 30 µM,54%,59%,54%,54%,65%,9.9 µM,9.8 µM,–,–,–,–,–
CC(C)CC(=O)c1c(O)c(C=O)c(O)c(C(c2cccnc2)c2c(O)c(C=O)c(O)c(C(=O)CC(C)C)c2O)c1O,6.3 µM,5.8 µM,5.5 µM,> 30 µM,71%,67%,66%,68%,69%,5.7 µM,6.1 µM,–,–,–,–,–
CC(C)CC(=O)c1c(O)c(C=O)c(O)c(C(c2ccc3c(c2)Cc2ccccc2-3)c2c(O)c(C=O)c(O)c(C(=O)CC(C)C)c2O)c1O,8.8 µM,9.2 µM,9.4 µM,26.2 µM,50%,57%,58%,54%,52%,9.9 µM,9.6 µM,–,–,–,–,–
CC(C)CC(=O)c1c(O)c(C=O)c(O)c(C(c2ccc3c(c2)OCO3)c2c(O)c(C=O)c(O)c(C(=O)CC(C)C)c2O)c1O,9.2 µM,8.6 µM,9.5 µM,25.9 µM,53%,55%,54%,51%,50%,8.9 µM,8.8 µM,–,–,–,–,–
CC(C)CC(=O)c1c(O)c(C(=O)CC(C)C)c(O)c(C(c2ccc3c(c2)OCO3)c2c(O)c(C(=O)CC(C)C)c(O)c(C(=O)CC(C)C)c2O)c1O,6.5 µM,6.6 µM,7.1 µM,> 30 µM,67%,69%,62%,63%,60%,6.7 µM,7.2 µM,–,–,–,–,–
Nc1ccn([C@@H]2O[C@H](CO)[C@@H](O)C2(F)F)c(=O)n1 [GEMCITABINE],0.52 µM,0.23 µM,0.32 µM,> 10 µM,–,–,–,–,–,0.48 µM,0.11 µM,77%,83%,74%,81%,86%
